Reference: ChEMBL document CHEMBL1275348, “Design, synthesis, and evaluation of duocarmycin O-amino phenol prodrugs subject to tunable reductive activation” (J Med Chem, 2010)
Calls of active or inactive are those of the source. No cut-off for these calls is given here.

What was measured:
[1] = system: L1210; assay: Cytotoxicity against mouse L1210 cells; format: functional, cell-based
[2] = system: L1210; assay: Antitumor activity against mouse L1210 cells xenografted in DBA/2J mouse at 250 mg/kg, ip administered 3 times on day 1, 5 and 9 postimplantation relative to control; format: functional; conditions: route intraperitoneal
How it was run: (§1)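 Syngeneic L1210 leukemia cells (1 × 10^6) were injected i.p. into DBA/2J mice on day 0. Ten mice were randomly assigned per treatment or vehicle group. Compounds were formulated in 30% DMSO plus 0.7% glucose solution and injected i.p. on days 1, 5 and 9. Animals were monitored daily and weighed three times weekly, with the study running 120 days.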

[3] = system: L1210; assay: Antitumor activity against mouse L1210 cells xenografted in DBA/2J mouse at 100 ug/kg, ip administered 3 times on day 1, 5 and 9 postimplantation relative to control; conditions: route intraperitoneal
[4] = system: L1210; assay: Antitumor activity against mouse L1210 cells xenografted in DBA/2J mouse at 500 mg/kg, ip administered 3 times on day 1, 5 and 9 postimplantation relative to control; format: functional; conditions: route intraperitoneal; how it was run: as §1
[5] = system: L1210; assay: Antitumor activity against mouse L1210 cells xenografted in DBA/2J mouse at 50 mg/kg, ip administered 3 times on day 1, 5 and 9 postimplantation relative to control; format: functional; conditions: route intraperitoneal; how it was run: as §1
[6] = system: L1210; assay: Antitumor activity against mouse L1210 cells xenografted in DBA/2J mouse assessed as survival at 100 mg/kg, ip administered 3 times on day 1, 5 and 9 postimplantation; format: functional, organism-based; how it was run: as §1
[7] = system: L1210; assay: Antitumor activity against mouse L1210 cells xenografted in DBA/2J mouse assessed as mean survival period at 500 mg/kg, ip administered 3 times on day 1, 5 and 9 postimplantation; format: functional; conditions: route intraperitoneal; how it was run: as §1
[8] = system: L1210; assay: Antitumor activity against mouse L1210 cells xenografted in DBA/2J mouse assessed as survival at 50 mg/kg, ip administered 3 times on day 1, 5 and 9 postimplantation; format: functional, organism-based; how it was run: as §1
[9] = system: L1210; assay: Antitumor activity against mouse L1210 cells xenografted in DBA/2J mouse assessed as mean survival period at 50 mg/kg, ip administered 3 times on day 1, 5 and 9 postimplantation; format: functional; conditions: route intraperitoneal; how it was run: as §1
[10] = system: L1210; assay: Antitumor activity against mouse L1210 cells xenografted in DBA/2J mouse assessed as mean survival period at 250 mg/kg, ip administered 3 times on day 1, 5 and 9 postimplantation; format: functional; conditions: route intraperitoneal; how it was run: as §1
[11] = system: L1210; assay: Antitumor activity against mouse L1210 cells xenografted in DBA/2J mouse assessed as mean survival period at 100 mg/kg, ip administered 3 times on day 1, 5 and 9 postimplantation; format: functional; conditions: route intraperitoneal; how it was run: as §1
[12] = system: L1210; assay: Antitumor activity against mouse L1210 cells xenografted in DBA/2J mouse assessed as mean survival period at 30 mg/kg, ip administered 3 times on day 1, 5 and 9 postimplantation; format: functional; conditions: route intraperitoneal; how it was run: as §1
[13] = system: L1210; assay: Antitumor activity against mouse L1210 cells xenografted in DBA/2J mouse assessed as mean survival period at 10 mg/kg, ip administered 3 times on day 1, 5 and 9 postimplantation; format: functional; conditions: route intraperitoneal; how it was run: as §1
[14] = system: L1210; assay: Antitumor activity against mouse L1210 cells xenografted in DBA/2J mouse at 30 mg/kg, ip administered 3 times on day 1, 5 and 9 postimplantation relative to control; format: functional; conditions: route intraperitoneal
How it was run: (§2)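 DBA/2J mice received syngeneic L1210 cells (1 × 10^6) i.p. on day 0. Groups of ten mice were randomised to drug or vehicle. Dosing was i.p. on days 1, 5 and 9 in 30% DMSO plus 0.7% glucose solution. Animals were checked daily and weighed three times per week. The study ran 120 days, with survival compared against untreated controls.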

[15] = system: L1210; assay: Antitumor activity against mouse L1210 cells xenografted in DBA/2J mouse at 60 ug/kg, ip administered 3 times on day 1, 5 and 9 postimplantation relative to control; conditions: route intraperitoneal
[16] = system: L1210; assay: Antitumor activity against mouse L1210 cells xenografted in DBA/2J mouse at 10 mg/kg, ip administered 3 times on day 1, 5 and 9 postimplantation relative to control; format: functional; conditions: route intraperitoneal; how it was run: as §2
[17] = system: L1210; assay: Antitumor activity against mouse L1210 cells xenografted in DBA/2J mouse assessed as mean survival period at 60 mg/kg, ip administered 3 times on day 1, 5 and 9 postimplantation; format: functional; conditions: route intraperitoneal; how it was run: as §1
[18] = Chemical stability of the compound in phosphate buffer of pH 7 assessed as half life; format: physicochemical
How it was run: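 The compound was held in pH 7.0 phosphate buffer for up to 72 h. Cleavage was followed as release of CBI-indole2, and the half-life was estimated from this.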

[19] = system: L1210; assay: Antitumor activity against mouse L1210 cells xenografted in DBA/2J mouse assessed as survival at 30 mg/kg, ip administered 3 times on day 1, 5 and 9 postimplantation; format: functional, organism-based; how it was run: as §1
[20] = system: L1210; assay: Antitumor activity against mouse L1210 cells xenografted in DBA/2J mouse at 200 mg/kg, ip administered 3 times on day 1, 5 and 9 postimplantation relative to control; format: functional; conditions: route intraperitoneal; how it was run: as §1
[21] = system: L1210; assay: Antitumor activity against mouse L1210 cells xenografted in DBA/2J mouse assessed as mean survival period at 200 mg/kg, ip administered 3 times on day 1, 5 and 9 postimplantation; format: functional; conditions: route intraperitoneal; how it was run: as §1
[22] = system: L1210; assay: Antitumor activity against mouse L1210 cells xenografted in DBA/2J mouse assessed as survival at 200 mg/kg, ip administered 3 times on day 1, 5 and 9 postimplantation; format: functional, organism-based; how it was run: as §1
[23] = system: L1210; assay: Antitumor activity against mouse L1210 cells xenografted in DBA/2J mouse assessed as survival at 60 mg/kg, ip administered 3 times on day 1, 5 and 9 postimplantation; format: functional, organism-based; how it was run: as §1
[24] = system: L1210; assay: Antitumor activity against mouse L1210 cells xenografted in DBA/2J mouse assessed as survival at 10 mg/kg, ip administered 3 times on day 1, 5 and 9 postimplantation; format: functional, organism-based; how it was run: as §1

COc1c(O)c2c(c3cc(C(=O)N4CCc5c4c(O)c(OC)c4[nH]c(C(=O)N6C[C@H]7C[C@@]78C6=CC(=O)c6[nH]cc(C)c68)cc54)[nH]c13)CCN2C(N)=O [(+)-CC-1065]
IC50 [1]: 0.02 nM

NC(=O)NOc1cc2c(c3ccccc13)[C@H](CCl)CN2C(=O)c1cc2cc(NC(=O)c3cc4ccccc4[nH]3)ccc2[nH]1
T/C [2]: 177% | T/C [3]: 152% | T/C [4]: 323% | T/C [5]: 133% | Activity [6]: inactive | IC50 [1]: 1.1 nM | Time [7]: 71 days | Activity [8]: inactive | Time [9]: 29 days | Time [10]: 39 days | Time [11]: 33 days

CN(Oc1cc2c(c3ccccc13)[C@@H](CCl)CN2C(=O)c1cc2cc(NC(=O)c3cc4ccccc4[nH]3)ccc2[nH]1)C(=O)OC(C)(C)C
IC50 [1]: 30 nM

NC(=O)NOc1cc2c(c3ccccc13)[C@@H](CCl)CN2C(=O)c1cc2cc(NC(=O)c3cc4ccccc4[nH]3)ccc2[nH]1
IC50 [1]: 30 nM

COC(=O)NOc1cc2c(c3ccccc13)[C@@H](CCl)CN2C(=O)c1cc2cc(NC(=O)c3cc4ccccc4[nH]3)ccc2[nH]1
IC50 [1]: 9 nM

O=C(Nc1ccc2[nH]c(C(=O)N3C[C@H](CCl)c4c3cc(O)c3ccccc43)cc2c1)c1cc2ccccc2[nH]1
IC50 [1]: 0.9 nM

CC(C)(C)OC(=O)NOc1cc2c(c3ccccc13)[C@H](CCl)CN2C(=O)c1cc2cc(NC(=O)c3cc4ccccc4[nH]3)ccc2[nH]1
Time [12]: 58 days | Time [13]: 50 days | T/C [14]: 265% | T/C [15]: 315% | T/C [3]: 389% | IC50 [1]: 0.1 nM | T/C [16]: 225% | Time [17]: 69 days | Time [11]: 86 days

CN(Oc1cc2c(c3ccccc13)[C@H](CCl)CN2C(=O)c1cc2cc(NC(=O)c3cc4ccccc4[nH]3)ccc2[nH]1)C(=O)OC(C)(C)C
IC50 [1]: 0.9 nM

CC(C)(C)C(=O)NOc1cc2c(c3ccccc13)[C@@H](CCl)CN2C(=O)c1cc2cc(NC(=O)c3cc4ccccc4[nH]3)ccc2[nH]1
IC50 [1]: 3.5 nM

O=C(Nc1ccc2[nH]c(C(=O)N3C[C@@H](CCl)c4c3cc(O)c3ccccc43)cc2c1)c1cc2ccccc2[nH]1 [SECO-CBI-INDOLE]
Time [12]: 51 days | Time [13]: 42 days | T/C [14]: 230% | T/C [15]: 352% | T/C [3]: 333% | IC50 [1]: 0.03 nM | T/C [16]: 192% | Time [17]: 78 days | Time [11]: 73 days

CC(C)(C)C(=O)NOc1cc2c(c3ccccc13)[C@H](CCl)CN2C(=O)c1cc2cc(NC(=O)c3cc4ccccc4[nH]3)ccc2[nH]1
half-life [18]: 6 h | IC50 [1]: 0.08 nM

COC(=O)NOc1cc2c(c3ccccc13)[C@H](CCl)CN2C(=O)c1cc2cc(NC(=O)c3cc4ccccc4[nH]3)ccc2[nH]1
Time [12]: 29 days | Time [13]: 24 days | T/C [14]: 133% | Activity [19]: inactive | T/C [15]: 126% | T/C [3]: 122% | Activity [6]: inactive | IC50 [1]: 0.5 nM | T/C [20]: 145% | Time [21]: 32 days | Activity [22]: inactive | T/C [16]: 110% | Activity [23]: inactive | Activity [24]: inactive | Time [17]: 28 days | Time [11]: 27 days

CC(C)(C)OC(=O)NOc1cc2c(c3ccccc13)[C@@H](CCl)CN2C(=O)c1cc2cc(NC(=O)c3cc4ccccc4[nH]3)ccc2[nH]1
IC50 [1]: 4 nM
